# Laboratory results: ChEMBL document CHEMBL3580554, “Design, synthesis, and anticonvulsant activity of new hybrid compounds derived from 2-(2,5-dioxopyrrolidin-1-yl)propanamides and 2-(2,5-dioxopyrrolidin-1-yl)butanamides” (J Med Chem, 2015)
# What was measured:
# [1] = tested on: Mus musculus; assay: Anticonvulsant activity in Swiss mouse assessed as protection against seizures at 300 mg/kg, ip dosed 0.25 hrs before initiation of maximal electroconvulsions by maximal electroshock test; format: functional
# Outline: (§1)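 Mice were dosed i.p. at a fixed 300 or 100 mg/kg (6 Hz: 100 mg/kg only). Protection was then scored against MES, sc PTZ or 6 Hz seizures at pretreatment times of 0.25, 0.5, 1 and 2 h. Groups were four mice, scored as number protected / number tested. This also gives the time course and time of peak effect.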
# [2] = tested on: Mus musculus; assay: Anticonvulsant activity in Swiss mouse assessed as protection against seizures at 300 mg/kg, ip dosed 2 hrs before initiation of maximal electroconvulsions by maximal electroshock test; format: functional; outline: as §1
# [3] = tested on: Mus musculus; assay: Anticonvulsant activity in Swiss mouse assessed as protection against seizures at 100 mg/kg, ip dosed 0.25 hrs before initiation of maximal electroconvulsions by maximal electroshock test; format: functional; outline: as §1
# [4] = tested on: Mus musculus; assay: Anticonvulsant activity in Swiss mouse assessed as protection against seizures at 100 mg/kg, ip dosed 0.5 hrs before initiation of maximal electroconvulsions by maximal electroshock test; format: functional; outline: as §1
# [5] = tested on: Mus musculus; assay: Anticonvulsant activity in Swiss mouse assessed as protection against seizures at 100 mg/kg, ip dosed 1 hr before initiation of maximal electroconvulsions by maximal electroshock test; format: functional; outline: as §1
# [6] = tested on: Mus musculus; assay: Anticonvulsant activity in Swiss mouse assessed as protection against seizures at 100 mg/kg, ip dosed 2 hrs before initiation of maximal electroconvulsions by maximal electroshock test; format: functional; outline: as §1
# [7] = tested on: Mus musculus; assay: Anticonvulsant activity in Swiss mouse assessed as protection against seizures at 300 mg/kg, ip dosed 0.25 hrs before pentylenetetrazole challenge by subcutaneous pentylenetetrazole seizure test; format: functional; outline: as §1
# [8] = tested on: Mus musculus; assay: Anticonvulsant activity in Swiss mouse assessed as protection against seizures at 100 mg/kg, ip dosed 0.25 hrs before pentylenetetrazole challenge by subcutaneous pentylenetetrazole seizure test; format: functional; outline: as §1
# [9] = tested on: Mus musculus; assay: Anticonvulsant activity in Swiss mouse assessed as protection against seizures at 100 mg/kg, ip dosed 0.5 hrs before pentylenetetrazole challenge by subcutaneous pentylenetetrazole seizure test; format: functional; outline: as §1
# [10] = tested on: Mus musculus; assay: Anticonvulsant activity in Swiss mouse assessed as protection against seizures at 100 mg/kg, ip dosed 2 hrs before pentylenetetrazole challenge by subcutaneous pentylenetetrazole seizure test; format: functional; outline: as §1
# [11] = tested on: Mus musculus; assay: Anticonvulsant activity in Swiss mouse model of 6 Hz psychomotor seizure mode assessed as protection against seizures at 100 mg/kg, ip dosed 0.25 hrs before 6 Hz electrical stimulation by 6 Hz test; format: functional; outline: as §1
# [12] = tested on: Mus musculus; assay: Anticonvulsant activity in Swiss mouse model of 6 Hz psychomotor seizure mode assessed as protection against seizures at 100 mg/kg, ip dosed 0.5 hrs before 6 Hz electrical stimulation by 6 Hz test; format: functional; outline: as §1
# [13] = tested on: Mus musculus; assay: Anticonvulsant activity in Swiss mouse model of 6 Hz psychomotor seizure mode assessed as protection against seizures at 100 mg/kg, ip dosed 1 hr before 6 Hz electrical stimulation by 6 Hz test; format: functional; outline: as §1
# [14] = tested on: Mus musculus; assay: Anticonvulsant activity in Swiss mouse model of 6 Hz psychomotor seizure mode assessed as protection against seizures at 100 mg/kg, ip dosed 2 hrs before 6 Hz electrical stimulation by 6 Hz test; format: functional; outline: as §1
# [15] = species: Rattus norvegicus; assay: Inhibition of [3H]BTX binding to sodium channel site 2 in rat cerebral cortex synaptosomes at 10 uM incubated for 60 mins by scintillation counting based radioligand displacement assay; format: subcellular
# Outline: (§2)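 Synaptoneurosomal preparations from rat cerebral cortex were used. The read-out was inhibition of specific [3H]BTX binding to the voltage-sensitive sodium channel (site 2), expressed as % inhibition of control specific binding. Compounds were tested at 1, 10, 100 and 500 μM. Inhibition above 50% was taken as significant.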
# [16] = species: Rattus norvegicus; assay: Inhibition of [3H]BTX binding to sodium channel site 2 in rat cerebral cortex synaptosomes at 1 uM incubated for 60 mins by scintillation counting based radioligand displacement assay; format: subcellular; outline: as §2
# [17] = species: Mus musculus; assay: Protective index, ratio of neurotoxic TD50 in Swiss mouse by Chimney test to anticonvulsant ED50 in Swiss mouse measured at 0.5 hrs of time to peak effect by maximal electroshock test
# Outline: (§3)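 Protective index was calculated as TD50 (chimney test, mouse, i.p.) divided by ED50 from the matching MES, sc PTZ or 6 Hz test, both taken at the time of peak effect.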
# [18] = tested on: Mus musculus; assay: Anticonvulsant activity in ip dosed Swiss mouse assessed as protection against seizures measured at 0.5 hrs of time to peak effect by subcutaneous pentylenetetrazole seizure test; format: functional
# Outline: (§4)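 Median effective doses (ED50, mg/kg) were determined i.p. in mice at the time of peak effect in the MES, sc PTZ or 6 Hz tests. Only compounds giving at least 50% protection at 100 mg/kg in that test were taken forward.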
# [19] = tested on: Mus musculus; assay: Anticonvulsant activity in ip dosed Swiss mouse assessed as protection against seizures measured at 0.5 hrs of time to peak effect by 6 Hz test by 6 Hz psychomotor seizure test; format: functional; outline: as §4
# [20] = Toxicity in ip dosed Swiss mouse assessed as induction of motor performance impairment measured within 60 seconds measured at 0.5 hrs of time to peak effect by Chimney test; format: organism-based; conditions: in vivo
# Outline: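 Neurotoxicity was measured i.p. in mice by the chimney test for motor impairment. It was given as the median neurotoxic dose (TD50, mg/kg) at the time of peak effect.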
# [21] = tested on: Mus musculus; assay: Anticonvulsant activity in ip dosed Swiss mouse assessed as protection against seizures measured at 1 hr of time to peak effect by subcutaneous pentylenetetrazole seizure test; format: functional
# [22] = tested on: Mus musculus; assay: Anticonvulsant activity in ip dosed Swiss mouse assessed as protection against seizures measured at 1 hr of time to peak effect by 6 Hz test by 6 Hz psychomotor seizure test; format: functional
# [23] = species: Mus musculus; assay: Protective index, ratio of neurotoxic TD50 in Swiss mouse by Chimney test to anticonvulsant ED50 in Swiss mouse measured at 1 hr of time to peak effect by maximal electroshock test; outline: as §3
# [24] = tested on: Mus musculus; assay: Protective index, ratio of neurotoxic TD50 in Swiss mouse by Chimney test to anticonvulsant ED50 in Swiss mouse measured at 1 hr of time to peak effect by subcutaneous pentylenetetrazole seizure test; format: functional; outline: as §3
# [25] = species: Rattus norvegicus; assay: Inhibition of [3H]BTX binding to sodium channel site 2 in rat cerebral cortex synaptosomes at 500 uM incubated for 60 mins by scintillation counting based radioligand displacement assay; format: subcellular; outline: as §2
# [26] = Toxicity against HEK293 cells assessed as reduction in cell viability after 48 hrs by EZ4U label based assay; conditions: human
# Outline: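 HEK-293 human embryonic kidney cells were incubated with compound for 48 h and viability was then measured. Doxorubicin served as standard.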
# [27] = Ratio of IC50 for test compound to IC50 for doxorubicin against HEK293 cells assessed as reduction in cell viability after 48 hrs by EZ4U label based assay; conditions: human, read-out: Ratio IC50
# [28] = tested on: Liver microsome; assay: Drug metabolism in human liver microsomes assessed as metabolite M4 formation at 50 uM in presence of NADPH regeneration system pre-incubated at 37 degC for 5 min and measured 2 hrs after post NADPH system addition by UPLC and LC-MS/MS method; format: ADME
# Outline: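 The compound was incubated 2 h with human liver microsomes. Metabolites were detected by full-scan chromatogram and identified by LC/MS from their [M+H]+ molecular masses.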
structure (smiles),measurement,setting,value
CC(C(=O)N1CCN(c2cccc(C(F)(F)F)c2)CC1)N1C(=O)CCC1=O (racemic),Activity,[1],75%
same,Activity,[2],100%
same,Activity,[3],50%
same,Activity,[4],75%
same,Activity,[5],50%
same,Activity,[6],0%
same,Activity,[7],100%
same,Activity,[8],50%
same,Activity,[9],100%
same,Activity,[10],75%
same,Activity,[11],75%
same,Activity,[12],100%
same,Activity,[13],100%
same,Activity,[14],100%
same,inhibition,[15],12.2%
same,inhibition,[16],3.5%
same,Ratio TD50/ED50,[17],>16.97
same,ED50,[18],59.9 mg/kg
same,ED50,[19],21 mg/kg
same,TD50 at 0.5 h,[20],> 1500 mg/kg
same,ED50,[21],88.7 mg/kg
same,ED50,[22],35 mg/kg
same,Ratio TD50/ED50,[23],9.68
same,Ratio TD50/ED50,[24],9.28
same,inhibition,[25],62.3%
same,IC50 at 48 h,[26],50.7 µM
same,selectivity ratio at 48 h,[27],100
same,Drug metabolism,[28],metabolite_detected
